Laboratory results from ChEMBL document CHEMBL1126907, “Possible contribution of a glutathione conjugate to the long-duration action of beta-funaltrexamine” (J Med Chem, 1993).

Key:
Mus musculus [1] = assay: Equivalent antagonist potencies of compound was measured after 24 hr of icv administration; type: functional
[2] = Ratio of effective dose of morphine at 2 hr after antagonist treatment by icv administration (4.8 nmol) divided by its control; type: functional
How it was run: (§1)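 Mice, radiant heat tail-flick. Antagonist given icv at 4.8 nmol/mouse. At the stated interval afterwards, morphine was given sc and the test read 30 min later. Morphine ED50 after treatment was divided by control ED50. 95% confidence limits come from three or four animals.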

Mu-type opioid receptor [3] = molecular target: Mu-type opioid receptor (Cavia porcellus, UniProt P97266); assay: Inhibitory concentration against mu-opioid receptor in guinea pig ileum; type: tissue-based
Sequence of Mu-type opioid receptor (Cavia porcellus, UniProt P97266) (P97266 whole entry): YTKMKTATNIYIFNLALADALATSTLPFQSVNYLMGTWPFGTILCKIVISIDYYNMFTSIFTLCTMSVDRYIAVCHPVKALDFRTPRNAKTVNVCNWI
How it was run: (§2)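 Electrically stimulated guinea pig ileum longitudinal muscle or mouse vas deferens. Agonist IC50 for inhibition of the stimulated response was determined as described previously.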

[4] = Inhibitory concentration of ethylketazocine determined after treating with conjugate for 60 min of guinea pig ileum then divided by control IC50 in same preparation; type: functional
How it was run: (§3)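 Electrically stimulated guinea pig ileum was incubated with conjugate (1 × 10^-6 M) for 60 min, then washed ≥40 times with buffer. The agonist IC50 (ethylketazocine or morphine) was then divided by the control IC50 in the same preparation. Assays were run in triplicate, with se reported.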

[5] = Ratio of effective dose of morphine at 24 hr after antagonism treatment by icv administration (4.8 nmol) divided by its control ED50; type: functional; how it was run: as §1
[6] = Ratio of effective dose of morphine at 72 hr after antagonism treatment by icv administration (4.8 nmol) divided by its control ED50; type: functional; how it was run: as §1
Mu-type opioid receptor [7] = molecular target: Mu-type opioid receptor (Mus musculus, UniProt P42866); assay: Inhibitory concentration against mu-opioid receptor in mouse vas deferens; how it was run: as §2
Sequence of Mu-type opioid receptor (Mus musculus, UniProt P42866) (P42866 whole entry): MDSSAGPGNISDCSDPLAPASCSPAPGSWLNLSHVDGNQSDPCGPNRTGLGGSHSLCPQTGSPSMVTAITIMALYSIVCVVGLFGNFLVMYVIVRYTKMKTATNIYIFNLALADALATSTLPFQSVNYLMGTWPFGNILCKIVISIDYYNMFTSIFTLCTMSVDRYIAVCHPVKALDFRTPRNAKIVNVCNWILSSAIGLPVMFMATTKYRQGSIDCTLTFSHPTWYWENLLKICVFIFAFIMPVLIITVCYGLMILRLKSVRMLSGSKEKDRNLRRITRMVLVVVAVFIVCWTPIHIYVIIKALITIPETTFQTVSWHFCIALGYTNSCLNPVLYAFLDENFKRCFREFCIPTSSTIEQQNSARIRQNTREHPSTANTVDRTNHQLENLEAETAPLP

[8] = Ratio of Equivalent antagonist potencies after 24 hr of icv administration/Equivalent antagonist potencies after 24 hr of sc administration was determined; type: functional
[9] = Ratio of effective dose of morphine at 24 hr after antagonism treatment by sc administration divided by its control; type: functional
How it was run: (§4)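 Mice, radiant heat tail-flick. Antagonist given sc at 5 mg/kg. At the stated interval, sc morphine was given 30 min before testing. Post-treatment morphine ED50 was divided by control ED50. 95% confidence limits come from three or four animals.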

Mus musculus [10] = assay: Equivalent antagonist potencies of compound was measured after 24 hr of sc administration; type: functional
[11] = Ratio of effective dose of morphine at 30 min after antagonism treatment by sc administration divided by its control; type: functional; how it was run: as §4
[12] = Inhibitory concentration of morphine determined after treating with conjugate for 60 min of guinea pig ileum then divided by control IC50 in same preparation; type: functional; how it was run: as §3
[13] = (§5) Ratio of effective dose of morphine at 24 hr after antagonism treatment by sc administration in mouse divided by its control; type: functional
How it was run: (§6)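 Mice got antagonist sc at 5 mg/kg. At 30 min or 24 h, sc morphine was given 30 min before radiant heat tail-flick testing. The morphine ED50 was divided by the control ED50, with 95% confidence limits from three or four animals.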

Mus musculus [14] = assay: Equivalent antagonist potencies of compound was measured after 24 hr of sc administration; antagonist dose; type: functional
[15] = (§7) Ratio of effective dose of morphine at 30 min after antagonism treatment by sc administration in mouse divided by its control; type: functional; how it was run: as §6
[16] = (§8) Ratio of effective dose of morphine at 2 hr after antagonist treatment by icv administration in mouse (4.8 nmol) divided by its control; type: functional
How it was run: (§9)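 Mice got antagonist icv at 4.8 nmol/mouse. At set times afterwards, morphine was given sc, and radiant heat tail-flick antinociception was measured 30 min later. The morphine ED50 was divided by the control ED50. Results are given with 95% confidence limits from three or four animals.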

Mus musculus [17] = assay: Equivalent antagonist potencies of compound was measured after 24 hr of icv administration; antagonist dose; type: functional
[18] = (§10) Ratio of effective dose of morphine at 24 hr after antagonism treatment by icv administration in mouse (4.8 nmol) divided by its control ED50; type: functional; how it was run: as §9
[19] = Ratio of effective dose of morphine at 72 hr after antagonism treatment by icv administration in mouse (4.8 nmol) divided by its control ED50; type: functional; how it was run: as §9
[20] = Ratio of effective dose of morphine at 48 hr after antagonism treatment by icv administration in mouse (4.8 nmol) divided by its control ED50; type: functional; how it was run: as §9
Mus musculus [21] = assay: as §5; type: functional; how it was run: as §6
Mus musculus [22] = assay: as §7; type: functional; how it was run: as §6
Mus musculus [23] = assay: as §8; type: functional; how it was run: as §9
Mus musculus [24] = assay: as §10; type: functional; how it was run: as §9
[25] = Ratio of effective dose of morphine at 2 hr after antagonist treatment by icv administration in mice (4.8 nmol) divided by its control; type: functional; how it was run: as §9
[26] = Ratio of effective dose of morphine at 30 min after antagonism treatment by sc administration in mice divided by its control; type: functional; how it was run: as §6
Mus musculus [27] = assay: Equivalent antagonist potencies of compound was measured after 24 hr of icv administration in mice; antagonist dose; type: functional
Mus musculus [28] = assay: Equivalent antagonist potencies of compound was measured after 24 hr of sc administration in mice; antagonist dose; type: functional
[29] = Ratio of effective dose of morphine at 24 hr after antagonism treatment by sc administration in mice divided by its control); type: functional; how it was run: as §6
[30] = Ratio of Equivalent antagonist potencies after 24 hr of icv administration/Equivalent antagonist potencies after 24 hr of sc administration in mice was determined; type: functional
[31] = Ratio of effective dose of morphine at 24 hr after antagonism treatment by icv administration in mice (4.8 nmol) divided by its control ED50; type: functional; how it was run: as §9

## COC(=O)/C=C/C(=O)N[C@@H]1CC[C@@]2(O)[C@H]3Cc4ccc(O)c5c4[C@@]2(CCN3CC2CC2)[C@H]1O5
Mus musculus [1]
  Inhibition: 0.034 µM/kg
[2]
  Ratio: 9.7
Mu-type opioid receptor [3]
  IC50: 4.8 nM
[4]
  Ratio: 1.1
[5]
  Ratio: 6.6
[6]
  Ratio: 2.4
Mu-type opioid receptor [7]
  IC50: 82 nM
[8]
  Ratio: 74
[9]
  Ratio: 3.9
Mus musculus [10]
  Inhibition: 2.5 µM/kg
[11]
  Ratio: 3.9
[12]
  Ratio: 19.5

## COC(=O)CC(SCC(N)C(=O)O)C(=O)N[C@@H]1CC[C@@]2(O)[C@H]3Cc4ccc(O)c5c4[C@@]2(CCN3CC2CC2)[C@H]1O5 (stereo not given in full)
[13]
  Ratio: 1.3
Mus musculus [14]
  Inhibition: 5 µM/kg
[15]
  Ratio: 1.4
[16]
  Ratio: 4.8
Mus musculus [17]
  Inhibition: 0.004 µM/kg
[18]
  Ratio: 42.2
Mu-type opioid receptor [3]
  IC50: 22 nM
[4]
  Ratio: 1
Mu-type opioid receptor [7]
  IC50: 140 nM
[8]
  Ratio: 1250
[19]
  Ratio: 1.3
[20]
  Ratio: 2.8
[12]
  Ratio: 1.7

## NC(CSCC(=O)N[C@@H]1CC[C@@]2(O)[C@H]3Cc4ccc(O)c5c4[C@@]2(CCN3CC2CC2)[C@H]1O5)C(=O)O (stereo not given in full)
Mus musculus [21]
  Ratio: 1.3
Mus musculus [22]
  Ratio: 3
Mus musculus [23]
  Ratio: 3
Mus musculus [24]
  Ratio: 0.57

## COC(=O)CC(SCC(NC(=O)CCC(N)C(=O)O)C(=O)NCC(=O)O)C(=O)N[C@@H]1CC[C@@]2(O)[C@H]3Cc4ccc(O)c5c4[C@@]2(CCN3CC2CC2)[C@H]1O5 (stereo not given in full)
Mu-type opioid receptor [3]
  IC50: 41 nM
[4]
  Ratio: 0.3
[25]
  Ratio: 3.1
[26]
  Ratio: 3.8
Mus musculus [27]
  Inhibition: 0.036 µM/kg
Mu-type opioid receptor [7]
  IC50: 280 nM
Mus musculus [28]
  Inhibition: 3 µM/kg
[29]
  Ratio: 2.6
[30]
  Ratio: 83
[31]
  Ratio: 6.3
[12]
  Ratio: 1.2
